In ChEMBL document CHEMBL1155387, “Substituted fused bicyclic pyrrolizinones as potent, orally bioavailable hNK1 antagonists” (Bioorg Med Chem Lett, 2010):
Several values for one entry are separate records, joined by “and”; a condition that tells them apart may be missing. Equal entries are not always repeated.

Columns and labels:
[1] = target: T1, Substance-P receptor (Homo sapiens, UniProt P25103); test: Displacement of [125I]substance P from human NK1 receptor expressed in CHO cells; assay type: cell-based
T1 sequence (P25103 whole entry): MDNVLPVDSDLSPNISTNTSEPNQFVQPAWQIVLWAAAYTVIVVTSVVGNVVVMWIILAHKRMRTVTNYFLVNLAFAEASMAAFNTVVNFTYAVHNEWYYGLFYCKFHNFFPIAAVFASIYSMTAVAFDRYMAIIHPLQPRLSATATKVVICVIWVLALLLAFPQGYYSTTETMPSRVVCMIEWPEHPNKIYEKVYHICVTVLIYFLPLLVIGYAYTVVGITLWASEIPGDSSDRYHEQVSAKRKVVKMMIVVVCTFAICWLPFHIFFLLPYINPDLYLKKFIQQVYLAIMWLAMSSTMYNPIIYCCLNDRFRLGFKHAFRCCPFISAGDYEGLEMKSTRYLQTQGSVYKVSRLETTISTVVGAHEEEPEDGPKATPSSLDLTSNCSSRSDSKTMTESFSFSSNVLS
Method in brief: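 Competition binding: [125I]-labelled substance P displaced from cloned human NK1 receptor expressed in CHO cells; IC50 reported as mean of n = 3.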

[2] = target: T1, Substance-P receptor; test: Displacement of [125I]substance P from human NK1 receptor expressed in CHO cells in the presence of 50 percent human serum; assay type: cell-based
[3] = test system: Gerbillinae; test: Inhibition of GR-73632-induced foot tapping in gerbils at 3 mg/kg, iv after 24 hrs; assay type: functional; conditions: for inhibition (INH): 3 mg/kg; for inhibition in vivo at 3 mg/kg: Gerbillinae, iv, 24 h
Method in brief: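 Gerbils dosed iv at 3 mg/kg; foot tapping induced by NK1 agonist GR73632 evaluated 24 h post-dose; percent inhibition of the tapping response.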

[4] = Displacement of diltiazem […] from calcium channel
Method in brief: (§1)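 Ion-channel binding assay; IC50 values calculated for sodium channel and for calcium channel (diltiazem site).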

[5] = Inhibition of sodium channel; method in brief: as §1
[6] = target: T1, Substance-P receptor; test: Antagonist activity at human NK1 receptor expressed in CHO cells assessed as inhibition of substance P-induced inositol phosphate generation at 100 nM; assay type: functional, cell-based
[7] = test system: Gerbillinae; test: Inhibition of GR-73632-induced foot tapping in gerbils at 1 mg/kg, iv after 1 hr; assay type: functional
Method in brief: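 Gerbils given 1 mg/kg iv; GR73632-induced foot tapping challenged 1 h after dosing; inhibition of tapping scored.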

Compound	IC50 [1]	IC50 [2]	inhibition (INH) [3]	IC50 [4]	IC50 [5]	inhibition of substance P-induced inositol phosphate generation [6]	inhibition in vivo at 3 mg/kg [3]	inhibition in vivo at 1 mg/kg [7]
C[C@@H](O[C@H]1CN2C(=O)C(C)(O)C[C@H]2[C@@H]1c1ccc(F)cc1)c1cc(C(F)(F)F)cc(C(F)(F)F)c1 (stereo in doubt; 5b) [listing 1 of 2 here]	0.04 nM	0.8 nM	100%	2180 nM	3200 nM			
C[C@@H](O[C@H]1CN2C(=O)C(N)C[C@H]2[C@@H]1c1ccc(F)cc1)c1cc(C(F)(F)F)cc(C(F)(F)F)c1 (stereo in doubt; 3a) [listing 1 of 2 here]						92%		
C[C@@H](O[C@H]1CN2C(=O)C(O)C[C@H]2[C@@H]1c1ccc(F)cc1)c1cc(C(F)(F)F)cc(C(F)(F)F)c1 (single isomer, unassigned) [listing 1 of 2 here]	0.14 nM	5.6 nM		8060 nM	5140 nM		95%	
C[C@@H](O[C@H]1CN2C(=O)C(n3cnnc3)C[C@H]2[C@@H]1c1ccc(F)cc1)c1cc(C(F)(F)F)cc(C(F)(F)F)c1 (single isomer, unassigned) [listing 1 of 2 here]	0.05 nM	1.8 nM			5320 nM			0%
C[C@@H](O[C@H]1CN2C(=O)C(n3cnnc3)C[C@H]2[C@@H]1c1ccc(F)cc1)c1cc(C(F)(F)F)cc(C(F)(F)F)c1 (single isomer, unassigned) [listing 2 of 2 here]						74%		
C[C@@H](O[C@H]1CN2C(=O)C(O)C[C@H]2[C@@H]1c1ccc(F)cc1)c1cc(C(F)(F)F)cc(C(F)(F)F)c1 (stereo in doubt; 2b)						60%		
C[C@@H](O[C@H]1CN2C(=O)C(NCc3ccn[nH]3)C[C@H]2[C@@H]1c1ccc(F)cc1)c1cc(C(F)(F)F)cc(C(F)(F)F)c1 (stereo not given in full)	0.06 nM	0.9 nM		598 nM	1470 nM	55%	92%	
C[C@@H](O[C@H]1CN2C(=O)CC(N)[C@H]2[C@@H]1c1ccc(F)cc1)c1cc(C(F)(F)F)cc(C(F)(F)F)c1 (stereo in doubt; 15b) [listing 1 of 2 here]	0.08 nM and 0.11 nM	0.77 nM and 1.8 nM		1560 nM and 1360 nM	4980 nM and 558 nM			
C[C@@H](O[C@H]1CN2C(=O)C(N)C[C@H]2[C@@H]1c1ccc(F)cc1)c1cc(C(F)(F)F)cc(C(F)(F)F)c1 (stereo in doubt; 3b) [listing 1 of 2 here]						59%		
C[C@@H](O[C@H]1CN2C(=O)CC(O)[C@H]2[C@@H]1c1ccc(F)cc1)c1cc(C(F)(F)F)cc(C(F)(F)F)c1 (single isomer, unassigned; 18a) [listing 1 of 2 here]	0.08 nM	2.1 nM		2380 nM	1990 nM		100%	
C[C@@H](O[C@H]1CN2C(=O)C(n3cnnc3)C[C@H]2[C@@H]1c1ccc(F)cc1)c1cc(C(F)(F)F)cc(C(F)(F)F)c1 (stereo in doubt; 21a) [listing 1 of 2 here]	0.07 nM	1.9 nM		> 10000 nM	> 10000 nM			
C[C@@H](O[C@H]1CN2C(=O)CC(C)(O)[C@H]2[C@@H]1c1ccc(F)cc1)c1cc(C(F)(F)F)cc(C(F)(F)F)c1 (stereo in doubt; 20a) [listing 1 of 2 here]						28%		
C[C@@H](O[C@H]1CN2C(=O)C(n3cnnc3)C[C@H]2[C@@H]1c1ccc(F)cc1)c1cc(C(F)(F)F)cc(C(F)(F)F)c1 (stereo in doubt; 21a) [listing 2 of 2 here]						81%		
C[C@@H](O[C@H]1CN2C(=O)CC(NCc3ccn[nH]3)[C@H]2[C@@H]1c1ccc(F)cc1)c1cc(C(F)(F)F)cc(C(F)(F)F)c1 (stereo not given in full)	0.13 nM	1.83 nM		2390 nM	2970 nM	68%	94%	
C[C@@H](O[C@H]1CN2C(=O)CC(C)(O)[C@H]2[C@@H]1c1ccc(F)cc1)c1cc(C(F)(F)F)cc(C(F)(F)F)c1 (stereo in doubt; 20b) [listing 1 of 2 here]						57%		
C[C@@H](O[C@H]1CN2C(=O)CC(N)[C@H]2[C@@H]1c1ccc(F)cc1)c1cc(C(F)(F)F)cc(C(F)(F)F)c1 (stereo in doubt; 15a)						75%		

Compound	IC50 [1]	IC50 [2]	inhibition (INH) [3]	IC50 [4]	IC50 [5]	inhibition of substance P-induced inositol phosphate generation [6]	inhibition in vivo at 3 mg/kg [3]	inhibition in vivo at 1 mg/kg [7]
C[C@@H](O[C@H]1CN2C(=O)C(C)(O)C[C@H]2[C@@H]1c1ccc(F)cc1)c1cc(C(F)(F)F)cc(C(F)(F)F)c1 (stereo in doubt; 5b) [listing 2 of 2 here]						45%		
C[C@@H](O[C@H]1CN2C(=O)C(O)C[C@H]2[C@@H]1c1ccc(F)cc1)c1cc(C(F)(F)F)cc(C(F)(F)F)c1 (single isomer, unassigned) [listing 2 of 2 here]						90%		
C[C@@H](O[C@H]1CN2C(=O)C(N)C[C@H]2[C@@H]1c1ccc(F)cc1)c1cc(C(F)(F)F)cc(C(F)(F)F)c1 (stereo in doubt; 3b) [listing 2 of 2 here]	0.06 nM	0.38 nM	100%	214 nM	239 nM			
C[C@@H](O[C@H]1CN2C(=O)CC(C)(O)[C@H]2[C@@H]1c1ccc(F)cc1)c1cc(C(F)(F)F)cc(C(F)(F)F)c1 (stereo in doubt; 20a) [listing 2 of 2 here]	0.07 nM	1.1 nM		2210 nM	2210 nM		96%	
C[C@@H](O[C@H]1CN2C(=O)C(NCc3nn[nH]c3CN(C)C)C[C@H]2[C@@H]1c1ccc(F)cc1)c1cc(C(F)(F)F)cc(C(F)(F)F)c1 (stereo not given in full)	0.13 nM	1.4 nM		301 nM	2410 nM	40%		88%
C[C@@H](O[C@H]1CN2C(=O)C(C)(O)C[C@H]2[C@@H]1c1ccc(F)cc1)c1cc(C(F)(F)F)cc(C(F)(F)F)c1 (single isomer, unassigned) [listing 1 of 2 here]	0.09 nM	2.5 nM		1870 nM	4820 nM		98%	
C[C@@H](O[C@H]1CN2C(=O)C(C)(O)C[C@H]2[C@@H]1c1ccc(F)cc1)c1cc(C(F)(F)F)cc(C(F)(F)F)c1 (single isomer, unassigned) [listing 2 of 2 here]						70%		
C[C@@H](O[C@H]1CN2C(=O)CC(O)[C@H]2[C@@H]1c1ccc(F)cc1)c1cc(C(F)(F)F)cc(C(F)(F)F)c1 (single isomer, unassigned; 18a) [listing 2 of 2 here]						65%		
C[C@@H](O[C@H]1CN2C(=O)CC(C)(O)[C@H]2[C@@H]1c1ccc(F)cc1)c1cc(C(F)(F)F)cc(C(F)(F)F)c1 (stereo in doubt; 20b) [listing 2 of 2 here]	0.06 nM	2.6 nM						
C[C@@H](O[C@H]1CN2C(=O)CC(n3cnnc3)[C@H]2[C@@H]1c1ccc(F)cc1)c1cc(C(F)(F)F)cc(C(F)(F)F)c1 (stereo not given in full)	0.07 nM	0.83 nM		> 10000 nM	7820 nM	52%		0%
C[C@@H](O[C@H]1CN2C(=O)CC(O)[C@H]2[C@@H]1c1ccc(F)cc1)c1cc(C(F)(F)F)cc(C(F)(F)F)c1 (single isomer, unassigned; 18b) [listing 1 of 2 here]						79%		
C[C@@H](O[C@H]1CN2C(=O)C(N)C[C@H]2[C@@H]1c1ccc(F)cc1)c1cc(C(F)(F)F)cc(C(F)(F)F)c1 (stereo in doubt; 3a) [listing 2 of 2 here]	0.27 nM	2.1 nM		98 nM	2820 nM		99%	
C[C@@H](O[C@H]1CN2C(=O)CC(C)(N)[C@H]2[C@@H]1c1ccc(F)cc1)c1cc(C(F)(F)F)cc(C(F)(F)F)c1 (stereo not given in full)	0.08 nM	0.42 nM		767 nM	1400 nM	45%	100%	
C[C@@H](O[C@H]1CN2C(=O)CC(N)[C@H]2[C@@H]1c1ccc(F)cc1)c1cc(C(F)(F)F)cc(C(F)(F)F)c1 (stereo in doubt; 15b) [listing 2 of 2 here]						87% and 63%		
C[C@@H](O[C@H]1CN2C(=O)CC(O)[C@H]2[C@@H]1c1ccc(F)cc1)c1cc(C(F)(F)F)cc(C(F)(F)F)c1 (single isomer, unassigned; 18b) [listing 2 of 2 here]	0.07 nM	2.7 nM						
